# Hits are enriched below; roughly 2.3% of the tested compounds scored in any of these assays.
# T cell HTS: modulators of CD8 T cell-vesicle binding, primary screen, mouse 2C CD8+ T cells, flow cytometry | 330,000 compounds, 0.068% hits | response (vesicle binding), % at 7 µM | 2C CD8+ T cell-vesicle binding; active compounds read low;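 active = response, share of CD8 T cells binding vesicles, and their 90th percentile fluorescence all below set limits, cut at about 80% in these data, passing the limit was not always enough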;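 note: values below 100% mean blocked vesicle binding to the CD8+ T cells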
#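 Also added: QL9-peptide-loaded Drosophila micro-vesicles bearing Ld, ICAM-1 and B7-1; Test system: purified 2C TCR transgenic mouse naive CD8+ T cells; Measured by: cytometric PE anti-B7-1 and Alexa647 anti-CD8 signals after 1% paraformaldehyde fixation; Timing: binding step 1.5 h, 37 °C, antibody labelling 20 min, ice.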
# GPR7 antagonist: GPR7 receptor antagonists, primary screen, cell-based, fluorescence, single concentration | Neuropeptides B/W receptor type 1 (Homo sapiens), P48145 | GPR7-expressing cells, fluorescence antagonist assay | inhibition, % at 4.4 µM | 290,000 compounds, 1.1% hits | AID 1861, 2009; in the data active = inhibition above about 16%, passing the limit was not always enough;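 note: cells stimulated with the agonist NPW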
# CHT block: inhibitors of human choline transporter CHT. CHT-expressing cells, membrane potential dye, choline response; active compounds read low. High affinity choline transporter 1 (Homo sapiens), Q9GZV3. B-score at 10 µM. 310,000 compounds, 0.86% hits. AID 488975, 2010;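 active = B-score over 3 SD under the library average, and starting fluorescence ratio not unusually high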;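 note: choline stimulus applied at its EC90 after an EC20 pre-addition; B-score computed on integrated fluorescence ratio after choline addition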
# Target sequence (Q9GZV3 whole entry, looked up): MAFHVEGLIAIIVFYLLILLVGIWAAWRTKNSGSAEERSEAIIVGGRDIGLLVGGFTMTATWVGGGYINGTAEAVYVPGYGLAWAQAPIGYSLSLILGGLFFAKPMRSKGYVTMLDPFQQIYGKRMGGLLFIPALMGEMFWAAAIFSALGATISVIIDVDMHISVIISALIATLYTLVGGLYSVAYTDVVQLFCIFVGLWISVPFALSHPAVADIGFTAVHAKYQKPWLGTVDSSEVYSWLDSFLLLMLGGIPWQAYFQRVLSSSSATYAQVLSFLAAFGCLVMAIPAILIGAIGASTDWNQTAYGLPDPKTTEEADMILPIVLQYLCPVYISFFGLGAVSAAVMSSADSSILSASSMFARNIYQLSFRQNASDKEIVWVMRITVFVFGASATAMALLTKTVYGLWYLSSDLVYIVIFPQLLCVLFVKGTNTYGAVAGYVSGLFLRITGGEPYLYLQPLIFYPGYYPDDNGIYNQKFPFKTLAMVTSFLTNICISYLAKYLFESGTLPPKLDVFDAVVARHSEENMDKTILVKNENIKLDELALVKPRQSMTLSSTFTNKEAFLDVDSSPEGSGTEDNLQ
# pCIP destab: p/CIP-EGFP fusion destabilizers, primary screen, fluorescence, F442A cells. 290,000 compounds, 0.01% hits. decrease of EGFP signal, % at 10 µM. AID 1984, 2009. 16 h;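 active = EGFP signal decrease of at least 30% at 10 µM or well 3 SD below plate mean, unless failing retest; inactive = the rest, including hits failing retest or dose response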
# Pemphigus Ab inh: inhibitors of pemphigus antibody binding to DSG3, primary screen, biochemical, bead-based, flow cytometry, scFv-GFP; DSG3-coupled beads, scFv-anti-DSG3-GFP binding; active compounds read low; binding (percent of control), % at 10 µM; 310,000 compounds, 0.48% hits; AID 588358, 2011;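 active = binding more than 3 SD below its plate's average and above zero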;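 note: hits lower antibody fragment binding to DSG3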
# CHT PAM: CHT positive allosteric modulators, primary screen, cell-based, membrane potential dye, choline EC20; B-score at 10 µM; CHT-expressing cells; active compounds read high; LV-AA mutant CHT in HEK293 cells; High affinity choline transporter 1 (Homo sapiens), Q9GZV3; 310,000 compounds, 0.49% hits;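 active = initial fluorescence not abnormally high and integrated response B-score, plate-corrected, over 3 SD above library mean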
# CHT activ conf: CHT activators, confirmation, cell-based, membrane potential dye, duplicate | CHT-expressing cells, membrane potential dye fluorescence (FDSS); % of choline EC20–EC90 response window; HEK293 expressing CHT LV-AA mutant; choline added at its EC20 | 2,500 compounds, 91% hits | activation, % at 10 µM | shares compounds with CHT PAM | AID 504833, 2011;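 active = primary screen active, with duplicate mean activation above negative control mean plus 3 SD, cut at about 11% in these data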
# HEK293 MP dye: membrane potential response in parental HEK293 cells, counter-screen for CHT activator project, cell-based, membrane potential dye | shares compounds with CHT PAM | membrane potential dye fluorescence (FDSS); measured after EC20 choline addition | ratio readout change at 10 µM, hits read low | 2,500 compounds, 62% hits | AID 623908, 2012;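 active = duplicate-averaged ratio beyond 3 SD from buffer wells, up or down, though filed actives are nearly all decreases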
# Numbers stand for hits; - = inactive; . = no result given.
SMILES,T cell HTS,GPR7 antagonist,CHT block,pCIP destab,Pemphigus Ab inh,CHT PAM,CHT activ conf,HEK293 MP dye
CC(SC(C)C(=O)NN=Cc1cccc(F)c1)C(=O)NN=Cc1cccc(F)c1 (centres undefined),.,.,.,.,-,.,.,.
CN(Cc1cccc(F)c1)C(=O)C(c1ccccc1)c1ccccc1,-,-,-,-,-,6.5,-,-
Cc1ccc(C2CC(c3ccco3)n3ncnc3N2)cc1 (centres undefined),-,-,-,-,-,-,.,.
Cn1c(=O)[nH]c(=O)c2c1nc(N1CCCCC1)n2CCSc1ncccn1,-,.,-,.,-,8.02,18.4,-24
Cc1cccc(Oc2nc(CN3CCOCC3)nc3sc4c(c23)CCCC4)c1,-,-,-,-,-,-,35,-
CCOC(=O)c1sc2ncnc(N3CCN(CC)CC3)c2c1C,-,-,-,-,-,-,45,-43
Cc1cnc(C=O)c2cccc([N+](=O)[O-])c12,.,.,.,.,-,.,.,.
COc1cc(OC)c(OC)cc1/C=N/NC(=O)c1ccc(=O)n(C)c1,-,-,-,-,-,-,43,-29
CCOC(=O)C1CCN(C(=O)CCc2nnc3ccc(N4CCN(C)CC4)nn23)CC1,-,-,-,-,-,8.1,73,-72
O=[N+]([O-])c1cc(Br)c(Nc2ccccc2)c([N+](=O)[O-])c1,-,-,-,-,-,-,.,.
Cc1nc(N2CCN(C)CC2)c2sc(=S)n(C)c2n1,-,-,-,-,-,-,33,-50
Cc1csc2c(C#N)c(=O)c3c(n12)CCC3,-,-,-,-,-,6.6,49,-41
Cc1nc2ccc(NC(=O)c3ccccc3)cc2s1,-,-,-,-,-,-,.,.
CN(C1CCCCC1)S(=O)(=O)c1ccc(NC(=O)Cn2nc(-c3ccc(F)cc3)ccc2=O)cc1,-,-,-,-,-,-,.,.
Cn1c(=O)[nH]c(=O)c2c1nc(N1CCN(c3ccccc3)CC1)n2CCSc1ncccn1,-,-,-,-,-,-,36.7,-
COc1ccc(CCN2CC(C(=O)N(C)Cc3ccccn3)CCC2=O)cc1 (centres undefined),.,.,.,.,-,.,.,.
C=CCOc1nc2c(c(=O)n(C)c(=O)n2C)n1C,-,-,-,-,-,-,.,.
O=[N+]([O-])c1ccc(C[n+]2cccc3c4ccccc4ccc32)cc1,-,-,-,-,-,10,75,-75
COc1ccc(C(CCNCc2ccc(OC(C)C)cc2)c2ccccc2OC)cc1 (centres undefined),-,-,-,-,-,6.7,14,-
CC1=C(C(=O)N(C)C)CC(CC(=O)NCCCCc2ccccc2)C(=O)N1Cc1ccccc1 (centres undefined),.,.,.,.,-,.,.,.
O=C1c2cccc3cccc(c23)C(=O)N1CC1CCN(CC(O)COCc2ccc3c(c2)OCO3)CC1 (centres undefined),-,-,-,-,-,-,38,-56
CCC(C)(C)n1nnnc1C(c1ccc(OC)c(OC)c1)N1CCN(c2cccc(OC)c2)CC1 (centres undefined),-,-,-,-,-,-,.,.
CCC(=O)NCCc1nc2cc(NC(=O)c3cccc([N+](=O)[O-])c3)ccc2n1C,-,-,-,-,-,-,32.3,-26.1
COCC(=O)N(C)c1nnc(-c2ccc([N+](=O)[O-])cc2)s1,-,-,-,-,-,-,41,-47
CCOC(=O)CCc1c(C)c2ccc(OCC(=O)N3CCOCC3)c(C)c2oc1=O,-,-,-,-,-,-,.,.
SMILES,T cell HTS,GPR7 antagonist,CHT block,pCIP destab,Pemphigus Ab inh,CHT PAM,CHT activ conf,HEK293 MP dye
CCN(Cc1ccc(C#CCCO)cc1)CC1CCCN(CCc2cccc(F)c2)C1 (centres undefined),-,-,-,-,-,-,.,.
CCCCN(CC)C(=S)Nc1ccc2nc(N3CCN(C)CC3)cc(C)c2c1,-,-,-,-,-,-,26,-26
CCN(CC)CCCNc1ncnc2ccccc12,-,-,-,-,-,7.8,61,-66
Cc1ccc(S(=O)(=O)N2CCCCC2)cc1C(=O)NCCc1ccccc1,-,-,-,-,-,-,.,.
O=C1CCc2cccc(O)c2N1,.,.,.,.,-,.,.,.
C(=N\Nc1ccc2nncn2n1)/c1ccccn1,-,-,-,-,-,-,24,-54
CCC(C)Nc1nc(CN2CCOCC2)nc2sc3c(c12)CCC3 (centres undefined),-,-,-,-,-,8.4,14,-
COc1ccc(/C=N/Nc2ccc([N+](=O)[O-])cc2)cc1Cn1cc([N+](=O)[O-])cn1,-,-,-,-,-,-,.,.
N#Cc1c(-c2ccc(Cl)cc2)c(-c2ccc(Cl)cc2)nn(CCO)c1=O,.,.,.,.,-,.,.,.
CCOc1ccc(C(=O)CCNC(Cc2cnc[nH]2)C(=O)O)cc1 (centres undefined),-,-,-,-,-,-,.,.
CCCCCn1c(CN2CCN(C)CC2)nc2c1c(=O)n(C)c(=O)n2C,-,-,-,-,-,-,46,-36
CCN1CCN(C(=O)C(=O)c2cn(CC(=O)N(CC)CC)c3ccccc23)CC1,-,-,-,-,.,-,44,-
Cc1cccnc1NC(=O)/C=C/c1ccc2c(c1)OCO2,-,-,-,-,-,-,44,-40
C[C@H]1CN([C@@H](C)CO)S(=O)(=O)c2ccc(C#Cc3cccnc3)cc2O[C@@H]1CN(C)C(=O)Nc1ccc2c(c1)OCO2,.,.,.,.,-,.,.,.
Oc1nc(Nc2ccc(F)cc2)sc1/C=C1\C=Nc2ccccc21,-,-,-,-,-,-,.,.
COC(=O)C1=C(C)NC(=O)/C1=C\c1cc(C)n(-c2c(C)cccc2C)c1C,-,-,-,-,-,-,16,-
Cc1nc2nc(C)n(CCN3CCOCC3)c(=O)c2c(-c2cccc([N+](=O)[O-])c2)c1C(=O)CCCCCCCCCCN1CCC(c2ccccc2)(c2ccccc2)CC1,.,.,.,.,-,.,.,.
O=C(COC(=O)c1ccc2c(=O)n3c(nc2c1)CCC3)NC1CCS(=O)(=O)C1 (centres undefined),-,-,-,-,-,-,40,-48
C[C@@H]1CN([C@H](C)CO)C(=O)c2cc(C#CC3CC3)cnc2O[C@H]1CN(C)S(C)(=O)=O,.,.,.,.,-,.,.,.
N#Cc1c(N)oc(-c2ccco2)c1-c1ccco1,-,-,-,-,-,8.2,10,-

# Screening data: PubChem BioAssay, several laboratories
